Experimental data reported in ChEMBL document CHEMBL4616704, “Discovery of an Atropisomeric PI3Kβ Selective Inhibitor through Optimization of the Hinge Binding Motif” (ACS Med Chem Lett, 2020).

Assays:
[1] = target: Phosphatidylinositol 4,5-bisphosphate 3-kinase catalytic subunit gamma isoform (Homo sapiens, UniProt P48736); assay: Inhibition of human full length p110gamma using PIP2 as substrate after 30 mins in presence of ATP at 2xKm concentration by TR-FRET assay
[2] = Dissociation constant, acidic pKa of compound; format: physicochemical
[3] = target: Cytochrome P450 3A4 (Homo sapiens, UniProt P08684); assay: Inhibition of human CYP3A4; format: ADME
[4] = Apparent permeability across apical to basolateral side in human Caco2 cells at 10 uM after 1 to 2 hrs by LC/MS/MS analysis; format: ADME, cell-based; conditions: Caco-2
[5] = target: T1, Phosphatidylinositol 4,5-bisphosphate 3-kinase catalytic subunit beta isoform (Homo sapiens, UniProt P42338); assay: Inhibition of PI3Kbeta in PTEN-deficient human PC3 cells assessed as reduction in AKT phosphorylation at Ser473 residue after 2 hrs by mesoscale assay; format: cell-based, PC-3
Procedure, shortened: (§1)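 Cellular readout: pAKT1 Ser473 normalized to total AKT1, expressed as units pAKT1 Ser473 per nanogram total AKT1; cells treated under serum-free conditions.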

[6] = target: T1, Phosphatidylinositol 4,5-bisphosphate 3-kinase catalytic subunit beta isoform; assay: Inhibition of PI3Kbeta in PTEN-deficient human LNCaP C4-2 cells assessed as reduction in AKT phosphorylation at Ser473 residue after 2 hrs by mesoscale assay; format: cell-based; procedure, shortened: as §1
[7] = target: T1, Phosphatidylinositol 4,5-bisphosphate 3-kinase catalytic subunit beta isoform; assay: Inhibition of PI3Kbeta in PTEN-deficient human MDA-MB-415 cells assessed as reduction in AKT phosphorylation at Ser473 residue after 2 hrs by mesoscale assay; format: cell-based; procedure, shortened: as §1
[8] = target: T1, Phosphatidylinositol 4,5-bisphosphate 3-kinase catalytic subunit beta isoform; assay: Inhibition of PI3Kbeta in PTEN-deficient human ZR-75-1 cells assessed as reduction in AKT phosphorylation at Ser473 residue after 2 hrs by mesoscale assay; format: cell-based; procedure, shortened: as §1
[9] = Volume of distribution at steady state in Sprague-Dawley rat at 1 mg/kg administered as iv infusion for 30 mins and measured after 24 hrs by ESI-LC/MS/MS analysis; format: ADME, organism-based; conditions: in vivo, read-out: Vdss
[10] = Terminal half life in Sprague-Dawley rat at 1 mg/kg administered as iv infusion for 30 mins and measured after 24 hrs by ESI-LC/MS/MS analysis; format: ADME, organism-based; conditions: in vivo, read-out: beta t1/2 (converted)
[11] = MRT in Sprague-Dawley rat at 1 mg/kg administered as iv infusion for 30 mins and measured after 24 hrs by ESI-LC/MS/MS analysis; format: ADME, organism-based; conditions: in vivo
[12] = Oral bioavailability in Sprague-Dawley rat at 5 mg/kg dosed via gavage after 24 hrs by ESI-LC/MS/MS analysis; format: ADME, organism-based; conditions: in vivo
[13] = Protein binding in Beagle dog plasma at 1 mg/kg administered as iv infusion for 30 mins and measured after 24 hrs by ESI-LC/MS/MS analysis; format: ADME, organism-based, Canis lupus familiaris; conditions: read-out: PPB (converted)
[14] = Clearance in Beagle dog at 1 mg/kg administered as iv infusion for 30 mins and measured after 24 hrs by ESI-LC/MS/MS analysis; format: ADME, organism-based, Canis lupus familiaris; conditions: in vivo
[15] = Volume of distribution at steady state in Beagle dog at 1 mg/kg administered as iv infusion for 30 mins and measured after 24 hrs by ESI-LC/MS/MS analysis; format: ADME, organism-based, Canis lupus familiaris; conditions: in vivo, read-out: Vdss
[16] = Terminal half life in Beagle dog at 1 mg/kg administered as iv infusion for 30 mins and measured after 24 hrs by ESI-LC/MS/MS analysis; format: ADME, organism-based, Canis lupus familiaris; conditions: in vivo, read-out: beta t1/2 (converted)
[17] = MRT in Beagle dog at 1 mg/kg administered as iv infusion for 30 mins and measured after 24 hrs by ESI-LC/MS/MS analysis; format: ADME, organism-based, Canis lupus familiaris; conditions: in vivo
[18] = Oral bioavailability in Beagle dog at 5 mg/kg dosed via gavage after 24 hrs by ESI-LC/MS/MS analysis; format: ADME, organism-based, Canis lupus familiaris; conditions: in vivo
[19] = Protein binding in cynomolgus monkey plasma at 1 mg/kg administered as iv infusion for 30 mins and measured after 24 hrs by ESI-LC/MS/MS analysis; format: ADME, organism-based, Macaca fascicularis; conditions: read-out: PPB (converted)
[20] = Clearance in cynomolgus monkey at 1 mg/kg administered as iv infusion for 30 mins and measured after 24 hrs by ESI-LC/MS/MS analysis; format: ADME, organism-based, Macaca fascicularis; conditions: in vivo
[21] = Volume of distribution at steady state in cynomolgus monkey at 1 mg/kg administered as iv infusion for 30 mins and measured after 24 hrs by ESI-LC/MS/MS analysis; format: ADME, organism-based, Macaca fascicularis; conditions: in vivo, read-out: Vdss
[22] = Oral bioavailability in cynomolgus monkey at 5 mg/kg dosed via gavage after 24 hrs by ESI-LC/MS/MS analysis; format: ADME, organism-based, Macaca fascicularis; conditions: in vivo
[23] = Protein binding in rhesus monkey plasma at 1 mg/kg administered as iv infusion for 30 mins and measured after 24 hrs by ESI-LC/MS/MS analysis; format: ADME, organism-based, Macaca mulatta; conditions: read-out: PPB (converted)
[24] = Clearance in rhesus monkey at 1 mg/kg administered as iv infusion for 30 mins and measured after 24 hrs by ESI-LC/MS/MS analysis; format: ADME, organism-based, Macaca mulatta; conditions: in vivo
[25] = Volume of distribution at steady state in rhesus monkey at 1 mg/kg administered as iv infusion for 30 mins and measured after 24 hrs by ESI-LC/MS/MS analysis; format: ADME, organism-based, Macaca mulatta; conditions: in vivo, read-out: Vdss
[26] = Ocular toxicity in Beagle dog assessed as irreversible damage by measuring decrease response in visual stimuli at 10 to 40 mg/kg/day administered for 7 days and measured from day 4 to day 7; format: organism-based, Canis lupus familiaris; conditions: in vivo, 168 h
[27] = Ocular toxicity in Beagle dog assessed as irreversible damage by measuring red conjuctiva at 10 to 40 mg/kg/day administered for 7 days and measured from day 4 to day 7; format: organism-based, Canis lupus familiaris; conditions: in vivo, 168 h
[28] = Ocular toxicity in Beagle dog assessed as irreversible damage by measuring ocular discharge at 10 to 40 mg/kg/day administered for 7 days and measured from day 4 to day 7; format: organism-based, Canis lupus familiaris; conditions: in vivo, 168 h
[29] = Ocular toxicity in Beagle dog assessed as irreversible damage by measuring retinal degeneration at 10 to 100 mg/kg/day administered for 7 days by microscopic analysis; format: organism-based, Canis lupus familiaris; conditions: in vivo, 168 h
[30] = Ocular toxicity in Beagle dog assessed as irreversible damage by measuring choroidal inflammation at 10 to 100 mg/kg/day administered for 7 days measured on day 6 by ERG and OCT analysis; format: organism-based, Canis lupus familiaris; conditions: in vivo, 168 h
[31] = Ocular toxicity in Beagle dog assessed as irreversible damage by measuring retinal necrosis at 10 to 100 mg/kg/day administered for 7 days by microscopic analysis; format: organism-based, Canis lupus familiaris; conditions: in vivo, 168 h
[32] = Ocular toxicity in Beagle dog assessed as irreversible damage by measuring retinal detachment at 10 to 100 mg/kg/day administered for 7 days by microscopic analysis; format: organism-based, Canis lupus familiaris; conditions: in vivo, 168 h
[33] = Ocular toxicity in Beagle dog assessed as irreversible damage by measuring decrease in electroretinography response at 10 to 100 mg/kg/day administered for 7 days measured on day 6 by ERG and OCT analysis; format: organism-based, Canis lupus familiaris; conditions: in vivo, 168 h
[34] = target: CYP450 (Homo sapiens, UniProt P04798+P05177+P05181+P08684+P10632+P10635+P11509+P11712+P13584+P20813+P20815+P20853+P24462+P24903+P33260+P33261+P51589+P78329+P98187+Q02928+Q08477+Q16678+Q16696+Q5TCH4+Q6VVX0+Q7Z449+Q8TAV3+Q96SQ9+Q9HB55); assay: Inhibition of human CYP450; format: ADME, protein assay
Procedure, shortened: (§2)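 Binding-assay format used to measure inhibition of major human CYP450 enzymes and hERG.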

[35] = target: Voltage-gated inwardly rectifying potassium channel KCNH2 (Homo sapiens, UniProt Q12809); assay: Inhibition of human ERG; procedure, shortened: as §2
Voltage-gated inwardly rectifying potassium channel KCNH2, sequence (Q12809 whole entry): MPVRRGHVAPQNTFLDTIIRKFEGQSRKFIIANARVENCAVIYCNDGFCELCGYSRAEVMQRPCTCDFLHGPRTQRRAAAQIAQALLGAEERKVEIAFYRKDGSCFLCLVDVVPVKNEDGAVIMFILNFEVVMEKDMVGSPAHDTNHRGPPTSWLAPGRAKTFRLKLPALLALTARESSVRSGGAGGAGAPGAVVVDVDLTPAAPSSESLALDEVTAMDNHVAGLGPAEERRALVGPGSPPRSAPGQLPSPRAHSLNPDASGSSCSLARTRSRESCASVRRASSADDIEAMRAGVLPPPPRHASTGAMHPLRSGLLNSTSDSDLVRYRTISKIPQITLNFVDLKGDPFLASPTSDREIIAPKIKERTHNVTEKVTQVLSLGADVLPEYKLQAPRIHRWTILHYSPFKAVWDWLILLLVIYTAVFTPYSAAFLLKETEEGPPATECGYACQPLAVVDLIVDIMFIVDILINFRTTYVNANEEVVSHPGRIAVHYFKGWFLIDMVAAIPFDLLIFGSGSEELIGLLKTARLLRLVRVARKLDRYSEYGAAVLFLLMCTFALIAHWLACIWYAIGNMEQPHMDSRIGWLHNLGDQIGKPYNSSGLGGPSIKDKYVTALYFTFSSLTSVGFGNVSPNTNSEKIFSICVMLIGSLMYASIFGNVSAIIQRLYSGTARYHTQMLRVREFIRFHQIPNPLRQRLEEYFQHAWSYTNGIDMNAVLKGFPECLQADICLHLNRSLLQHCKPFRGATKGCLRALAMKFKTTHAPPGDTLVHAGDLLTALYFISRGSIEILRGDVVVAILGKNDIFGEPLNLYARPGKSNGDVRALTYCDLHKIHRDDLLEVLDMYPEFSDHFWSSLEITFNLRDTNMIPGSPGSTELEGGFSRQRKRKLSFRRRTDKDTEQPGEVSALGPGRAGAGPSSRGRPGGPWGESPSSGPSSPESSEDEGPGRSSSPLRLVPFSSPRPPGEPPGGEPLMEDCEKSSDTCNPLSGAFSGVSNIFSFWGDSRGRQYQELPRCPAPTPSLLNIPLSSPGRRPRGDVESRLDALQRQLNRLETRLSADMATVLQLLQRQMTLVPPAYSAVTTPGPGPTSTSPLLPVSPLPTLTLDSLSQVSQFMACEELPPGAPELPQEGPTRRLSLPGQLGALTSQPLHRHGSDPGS

T1 sequence (P42338 whole entry, canonical isoform): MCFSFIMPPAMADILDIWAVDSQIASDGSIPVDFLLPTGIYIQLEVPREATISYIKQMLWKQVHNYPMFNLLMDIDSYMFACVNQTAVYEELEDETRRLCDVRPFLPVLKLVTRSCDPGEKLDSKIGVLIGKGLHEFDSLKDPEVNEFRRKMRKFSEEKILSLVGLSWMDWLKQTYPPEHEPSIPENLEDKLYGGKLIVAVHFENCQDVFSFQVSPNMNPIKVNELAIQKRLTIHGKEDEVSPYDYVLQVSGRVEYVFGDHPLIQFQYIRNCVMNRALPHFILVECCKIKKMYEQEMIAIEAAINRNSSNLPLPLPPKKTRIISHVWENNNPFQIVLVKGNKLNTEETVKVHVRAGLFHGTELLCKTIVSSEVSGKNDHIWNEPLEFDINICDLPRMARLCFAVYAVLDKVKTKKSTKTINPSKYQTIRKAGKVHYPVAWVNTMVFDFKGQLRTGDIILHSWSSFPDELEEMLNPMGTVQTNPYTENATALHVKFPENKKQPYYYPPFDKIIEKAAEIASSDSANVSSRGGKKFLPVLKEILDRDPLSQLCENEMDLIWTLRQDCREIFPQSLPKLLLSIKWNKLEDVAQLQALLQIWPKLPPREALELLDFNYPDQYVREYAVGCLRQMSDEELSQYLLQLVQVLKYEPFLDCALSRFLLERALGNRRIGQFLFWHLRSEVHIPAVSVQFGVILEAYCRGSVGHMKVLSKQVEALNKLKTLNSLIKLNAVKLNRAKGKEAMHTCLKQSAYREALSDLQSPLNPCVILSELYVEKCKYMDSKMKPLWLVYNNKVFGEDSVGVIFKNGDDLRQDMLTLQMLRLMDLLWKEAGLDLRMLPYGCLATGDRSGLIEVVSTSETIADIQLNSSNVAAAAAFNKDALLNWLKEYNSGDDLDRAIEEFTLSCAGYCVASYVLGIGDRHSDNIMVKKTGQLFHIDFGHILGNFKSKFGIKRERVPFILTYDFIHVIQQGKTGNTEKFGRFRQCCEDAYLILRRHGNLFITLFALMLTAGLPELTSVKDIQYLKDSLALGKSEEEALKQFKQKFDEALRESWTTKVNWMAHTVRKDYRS
Phosphatidylinositol 4,5-bisphosphate 3-kinase catalytic subunit gamma isoform, sequence (P48736 whole entry, canonical isoform): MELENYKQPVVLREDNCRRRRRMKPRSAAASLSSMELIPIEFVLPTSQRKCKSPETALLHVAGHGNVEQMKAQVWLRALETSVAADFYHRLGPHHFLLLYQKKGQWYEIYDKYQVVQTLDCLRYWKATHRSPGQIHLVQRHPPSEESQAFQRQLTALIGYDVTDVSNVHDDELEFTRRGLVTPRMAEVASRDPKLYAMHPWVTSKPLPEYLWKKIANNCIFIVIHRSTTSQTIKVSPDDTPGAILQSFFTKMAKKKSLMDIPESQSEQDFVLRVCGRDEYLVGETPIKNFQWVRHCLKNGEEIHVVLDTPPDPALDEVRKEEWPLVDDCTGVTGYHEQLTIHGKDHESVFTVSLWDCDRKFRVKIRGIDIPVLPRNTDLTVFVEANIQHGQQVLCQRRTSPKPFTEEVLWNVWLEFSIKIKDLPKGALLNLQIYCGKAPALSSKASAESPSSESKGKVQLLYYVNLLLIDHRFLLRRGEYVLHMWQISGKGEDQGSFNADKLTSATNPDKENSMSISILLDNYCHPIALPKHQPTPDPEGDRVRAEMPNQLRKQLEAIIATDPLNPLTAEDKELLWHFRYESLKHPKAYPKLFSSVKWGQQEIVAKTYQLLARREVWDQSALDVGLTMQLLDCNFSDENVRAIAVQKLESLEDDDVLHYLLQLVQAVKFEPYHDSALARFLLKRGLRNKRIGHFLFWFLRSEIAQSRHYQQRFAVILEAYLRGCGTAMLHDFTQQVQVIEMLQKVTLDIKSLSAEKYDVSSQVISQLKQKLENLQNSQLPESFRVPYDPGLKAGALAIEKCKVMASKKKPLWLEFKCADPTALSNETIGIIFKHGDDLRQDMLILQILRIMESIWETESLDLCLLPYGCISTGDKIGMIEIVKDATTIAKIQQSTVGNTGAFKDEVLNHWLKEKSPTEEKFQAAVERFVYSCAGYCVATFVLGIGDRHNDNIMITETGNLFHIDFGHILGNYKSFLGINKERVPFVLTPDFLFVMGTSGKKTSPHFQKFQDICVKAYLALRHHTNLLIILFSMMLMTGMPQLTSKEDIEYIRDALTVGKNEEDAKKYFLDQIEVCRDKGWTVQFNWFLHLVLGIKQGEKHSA
Cytochrome P450 3A4, sequence (P08684 whole entry): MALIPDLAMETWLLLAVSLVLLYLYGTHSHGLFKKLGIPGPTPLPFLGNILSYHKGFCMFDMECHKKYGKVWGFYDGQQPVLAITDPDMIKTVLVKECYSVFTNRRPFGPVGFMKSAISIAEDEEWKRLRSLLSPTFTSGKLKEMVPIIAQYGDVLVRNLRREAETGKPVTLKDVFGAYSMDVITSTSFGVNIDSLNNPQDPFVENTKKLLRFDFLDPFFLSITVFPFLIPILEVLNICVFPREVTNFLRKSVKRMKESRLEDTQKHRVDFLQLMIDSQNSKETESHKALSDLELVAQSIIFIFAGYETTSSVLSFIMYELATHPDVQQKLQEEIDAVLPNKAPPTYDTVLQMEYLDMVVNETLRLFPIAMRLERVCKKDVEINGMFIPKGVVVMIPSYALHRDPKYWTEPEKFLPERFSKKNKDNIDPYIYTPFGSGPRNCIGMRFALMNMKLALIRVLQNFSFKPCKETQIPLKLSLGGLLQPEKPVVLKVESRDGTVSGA

Cc1nc2c(-c3nnc[nH]3)cc(-c3ccnc(C#N)c3)cc2n1-c1ccnc2c(F)ccc(F)c12
IC50 [1]: 6.61 µM
pKa [2]: < 1
IC50 [3]: 24 µM
Papp A→B at 10 µM [4]: 22 ×10⁻⁶ cm/s
EC50 [5]: 12 nM
EC50 [6]: 24 nM
EC50 [7]: 15 nM
EC50 [8]: 5 nM
Vd [9]: 2.5 L/kg
half-life [10]: 72 min
MRT [11]: 1.3 h
bioavailability [12]: 53%
fraction unbound at 24 h [13]: 0.14
clearance [14]: 5.67 mL/min/kg
Vd [15]: 2.5 L/kg
half-life [16]: 330 min
MRT [17]: 7.3 h
bioavailability [18]: 76%
fraction unbound at 24 h [19]: 0.16
clearance [20]: 4.17 mL/min/kg
Vd [21]: 1.3 L/kg
bioavailability [22]: 35%
fraction unbound at 24 h [23]: 0.19
clearance [24]: 7.83 mL/min/kg
Vd [25]: 2.6 L/kg
Activity [26]: Toxic
Activity [27]: Toxic
Activity [28]: Toxic
Activity [29]: Toxic
Activity [30]: Toxic
Activity [31]: Toxic
Activity [32]: Toxic
Activity [33]: Toxic
IC50 [34]: > 25 µM
IC50 [35]: > 25 µM
